Consider 2 compounds from ChEMBL document CHEMBL6092224, “The Discovery and Preclinical Profile of ALG-000184, a Prodrug of the Potent Hepatitis B Virus Capsid Assembly Modulator ALG-001075” (J Med Chem, 2024).

The nature of series [1]: Stability in simulated intestinal fluid for >24 hrs. In kind it is physicochemical. The following applies: simulated gi fluid. An outline of the steps:
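Stability tested in simulated gastric fluid containing pepsin and simulated intestinal fluid containing pancreatin.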

The nature of series [2]: Prodrug conversion in Sprague-Dawley rat assessed as formation of N-(3-cyano-4-fluorophenyl)-4-(2-((3-ethynyloxetan-3-yl)amino)-2-oxoacetyl)-1,3,5-trimethyl-1H-pyrrole-2-carboxamide metabolite at 37.8 mg/kg, po measured for 24 hrs. In kind it is ADME, organism-based. The following applies: in vivo. An outline of the steps:
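Single oral prodrug dose at molar equivalent of 30 mg/kg (rats) or […] of parent in 95% PEG 400/5% copovidone; whole blood collected into 4 volumes 75% MeOH/25% acetonitrile, centrifuged, parent quantified by LC-MS/MS; noncompartmental PK analysis.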

A short description of series [3]: Plasma protein binding in mouse at 2 uM incubated for 4 to 24 hrs by equilibrium dialysis method. In kind it is ADME, cell-free. The following applies: time 4-24 hrs, read-out: PPB. An outline of the steps:
(§1)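 Rapid equilibrium dialysis in mouse, rat, dog, monkey or human plasma for 4 or 24 h at 2 μM.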

A short description of series [4]: Plasma protein binding in human at 2 uM incubated for 4 to 24 hrs by equilibrium dialysis method. The following applies: time 4-24 hrs, read-out: PPB (converted). Type of series: ADME, cell-free. An outline of the steps:
as §1

A short description of series [5]: Efflux ratio of apparent permeability in human Caco-2 cells at 2 uM incubated for 1 hr. Type of series: ADME, cell-based. An outline of the steps: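 Bidirectional transport across Caco-2 cells in HBSS, pH 7.4, 0.1% final DMSO. Compound was tested at 1 or 2 μM for 1 h at 37 °C, 5% CO2. Apical and basal samples gave apparent permeability A→B and B→A, and the efflux ratio.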

Series [6] can be described thus: Tmax in C57BL/6J mouse at 5 mg/kg, po by LC-MS/MS analysis. In kind it is ADME, organism-based. Conditions: in vivo. An outline of the steps: (§2)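 Fasted males (C57BL6 mice, Sprague−Dawley rats, beagle dogs, cynomolgus monkeys) given a single oral solution dose of 5 mg/kg in 80% PEG 400 in water. Plasma sampled over time, analysed by LC-MS/MS. Noncompartmental analysis used nominal doses and nominal sampling times.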

Series [7] relates to Mus musculus. Briefly: Effect on HBeAg level in C57BL/6 mouse infected with AAV-Hepatitis B virus at 15 to 50 mg/kg, po qd for 56 days followed by induction of compound washout period for 14 days. In kind it is functional, organism-based. The following applies: dose 15-50 mg/kg, time 70.0 day.
Series [8] is described as follows: Ratio of drug concentration in blood to plasma in Cynomolgous monkey at 5 uM incubated for 60 mins. In kind it is ADME, cell-free, Macaca fascicularis. The following applies: cynomolgus monkey. An outline of the steps:
(§3)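 Compound at 5 μM in whole blood of each species, 37 ± 1 °C for 60 min; blood-to-plasma ratio and red blood cell partitioning determined.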

Series [9] can be described thus: Plasma protein binding in human at 1 uM incubated for 4 to 24 hrs by equilibrium dialysis method. In kind it is ADME, cell-free. The following applies: time 4-24 hrs, read-out: PPB (converted). The procedure, abridged:
(§4)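 Rapid equilibrium dialysis in mouse, rat, dog, monkey or human plasma for 4 or 24 h; test concentrations 1, […].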

Series [10] is described as follows: Plasma protein binding in rat at 1 uM incubated for 4 to 24 hrs by equilibrium dialysis method. In kind it is ADME, cell-free. The following applies: time 4-24 hrs, read-out: PPB (converted). The procedure, abridged: as §4
Series [11] in a line: Ratio of drug concentration in blood to plasma in mouse at 5 uM incubated for 60 mins. In kind it is ADME, cell-free. The procedure, abridged: as §3
The test system of series [12] is Hepatitis B virus. The series is described as follows: Antiviral activity against HBV infected in human HepG2.117 cells by qPCR analysis. In kind it is functional, organism-based. An outline of the steps:
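HepG2.117 cells (integrated genotype D HBV genome, Tet-off promoter; kept in 1 μg/mL doxycycline) were seeded at 20,000 cells/well and given serial compound dilutions (2% DMSO) for 3 days at 37 °C. Lysates were taken in 0.33% NP40. Intracellular HBV DNA was quantified by qPCR and EC50/EC90 derived. For serum shift, 40% human serum was present during incubation. Mean ± SEM, n=3 (serum) or 13.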

Series [13] is described as follows: AUC (infinity) in Sprague-Dawley rat at 1 mg/kg, iv by LC-MS/MS analysis. Type of series: ADME, organism-based. The following applies: in vivo. An outline of the steps:
(§5)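 Single dose to fasted male C57BL6 mice, Sprague-Dawley rats, beagle dogs and cynomolgus monkeys, either IV at 1 mg/kg or PO as a solution at 5 mg/kg, in 80% PEG 400 in water. Plasma concentrations were measured by LC-MS/MS. PK parameters come from noncompartmental analysis using nominal doses and nominal sampling times.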

Series [14] concerns the target Multidrug and toxin extrusion protein 1 (Homo sapiens, UniProt Q96FL8). Briefly: Inhibition of MATE1 (unknown origin) transfected in HEK293 cells. In kind it is cell-based. An outline of the steps:
(§6)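 HEK-293 cells transfected with the uptake transporter; uptake of known probe substrates measured with test compound at eight concentrations (0.0229–50.0 μM or 0.0457–100 μM); inhibition at each concentration used to calculate IC50.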

In series [15] the target is Organic anion transporter 3 (Homo sapiens, UniProt Q8TCC7). Briefly: Inhibition of OAT3 (unknown origin) transfected in HEK293 cells. In kind it is cell-based. An outline of the steps:
as §6

The subject of series [16] is Cav1.2. The series is described as follows: Inhibition of Cav1.2 (unknown origin) expressed in mammalian cells at 10 uM by automated patch-clamp method. In kind it is toxicity, cell-based, Homo sapiens. Conditions: mammalian cells expressing Cav1.2. An outline of the steps:
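Currents of hERG, Nav1.5 or Cav1.2 channels expressed in mammalian cells recorded by automated patch clamp (QPatch 48) at room temperature.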

In series [17] the test system is Hepatitis B virus. Briefly: Antiviral activity against HBV infected in human primary hepatocyte cells assessed as decrease in HBeAg level pre-infected cells with virus followed by compound treatment for 3 days and subsequent replacement of medium with compound measured after 4 days by CLIA. Type of series: functional, organism-based.
The subject of series [18] is Hepatitis B virus. The series is described as follows: Antiviral activity against AAV-Hepatitis B virus infected in C57BL/6 mouse assessed as reduction in baseline HBV DNA production at 15 to 50 mg/kg, po qd for 56 days followed by induction of compound washout period measured after 7 days. Type of series: functional, organism-based. The following applies: dose 15-50 mg/kg, time 63.0 day.

Series [19] concerns Hepatitis B virus. The series is described as follows: Antiviral activity against AAV-Hepatitis B virus infected in C57BL/6 mouse assessed as reduction in baseline HBV DNA production at 15 mg/kg, po bid for 56 days followed by induction of compound washout period measured after 7 days. Conditions: time 63 day. Type of series: functional.
Series [20] can be described thus: Tmax in Beagle dog at 5 mg/kg, po by LC-MS/MS analysis. Type of series: ADME, organism-based, Canis lupus familiaris. The following applies: in vivo. The procedure, abridged:
as §2

Series [21] is described as follows: Cmax in C57BL/6J mouse at 5 mg/kg, po by LC-MS/MS analysis. In kind it is ADME, organism-based. Conditions: in vivo. An outline of the steps:
as §5

A short description of series [22]: Effect on mitochondrial activity in human HepG2 cells upto 10 uM. Type of series: toxicity, cell-based. The following applies: hepg2, 10 µM.
Series [23] can be described thus: Half life in Beagle dog at 5 mg/kg, po by LC-MS/MS analysis. Type of series: ADME, organism-based, Canis lupus familiaris. Conditions: in vivo. The procedure, abridged:
as §5

The nature of series [24]: Plasma protein binding in Cynomolgous monkey at 1 uM incubated for 4 to 24 hrs by equilibrium dialysis method. In kind it is ADME, cell-free, Macaca fascicularis. Conditions: cynomolgus monkey, time 4-24 hrs, read-out: PPB (converted). The procedure, abridged: as §4
A short description of series [25]: Oral bioavailability in C57BL/6J mouse at 5 mg/kg by LC-MS/MS analysis. In kind it is ADME, organism-based. The following applies: in vivo. The procedure, abridged:
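Fasted male C57BL6 mice, Sprague–Dawley rats, beagle dogs, cynomolgus monkeys; single IV dose 1 mg/kg or PO solution 5 mg/kg in 80% PEG 400 in water; plasma concentrations measured, noncompartmental analysis with nominal doses and times; F from PO vs IV AUC.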

A short description of series [26]: Half life in Sprague-Dawley rat at 1 mg/kg, iv by LC-MS/MS analysis. In kind it is ADME, organism-based. Conditions: in vivo. The procedure, abridged: as §5
Series [27] in a line: Cmax in Beagle dog at 5 mg/kg, po by LC-MS/MS analysis. Type of series: ADME, organism-based, Canis lupus familiaris. The following applies: in vivo. The procedure, abridged: as §5
Series [28] can be described thus: Ratio of drug concentration in blood to plasma in human at 5 uM incubated for 60 mins. In kind it is ADME, cell-free. The procedure, abridged:
as §3

The source made the active and inactive calls. The rule behind the calls is not given here.

Multidrug and toxin extrusion protein 1, sequence (Q96FL8 whole entry): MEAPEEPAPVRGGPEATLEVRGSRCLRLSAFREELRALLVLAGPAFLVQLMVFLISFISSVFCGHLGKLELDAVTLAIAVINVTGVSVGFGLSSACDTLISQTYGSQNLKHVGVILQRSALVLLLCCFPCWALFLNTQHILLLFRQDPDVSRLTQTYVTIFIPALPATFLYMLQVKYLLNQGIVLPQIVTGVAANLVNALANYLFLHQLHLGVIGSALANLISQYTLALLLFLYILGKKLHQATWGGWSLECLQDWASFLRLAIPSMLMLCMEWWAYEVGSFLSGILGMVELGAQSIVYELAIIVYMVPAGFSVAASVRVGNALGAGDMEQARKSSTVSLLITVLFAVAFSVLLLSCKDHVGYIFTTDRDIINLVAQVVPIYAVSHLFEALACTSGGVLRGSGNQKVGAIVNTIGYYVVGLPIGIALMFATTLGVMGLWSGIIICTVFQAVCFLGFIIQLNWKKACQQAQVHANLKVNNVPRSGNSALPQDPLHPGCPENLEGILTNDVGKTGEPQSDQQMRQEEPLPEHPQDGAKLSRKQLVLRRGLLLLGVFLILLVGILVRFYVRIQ
Organic anion transporter 3, sequence (Q8TCC7 whole entry): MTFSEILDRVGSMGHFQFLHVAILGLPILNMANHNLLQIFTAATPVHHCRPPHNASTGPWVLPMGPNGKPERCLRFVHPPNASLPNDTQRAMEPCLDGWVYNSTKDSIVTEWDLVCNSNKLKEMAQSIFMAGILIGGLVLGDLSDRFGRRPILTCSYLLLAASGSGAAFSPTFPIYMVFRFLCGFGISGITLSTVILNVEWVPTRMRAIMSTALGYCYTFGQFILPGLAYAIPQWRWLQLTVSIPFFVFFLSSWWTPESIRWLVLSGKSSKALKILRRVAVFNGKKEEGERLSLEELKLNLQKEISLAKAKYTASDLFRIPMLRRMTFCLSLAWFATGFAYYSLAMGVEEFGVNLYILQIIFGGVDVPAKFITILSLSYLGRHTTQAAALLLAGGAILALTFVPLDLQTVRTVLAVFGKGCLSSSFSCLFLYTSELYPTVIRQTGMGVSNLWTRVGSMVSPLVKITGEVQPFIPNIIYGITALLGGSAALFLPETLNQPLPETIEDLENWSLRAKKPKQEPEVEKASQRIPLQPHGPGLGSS

With `C#CC1(N(COP(=O)([O-])[O-])C(=O)C(=O)c2c(C)c(C(=O)Nc3ccc(F)c(C#N)c3)n(C)c2C)COC1.[Na+].[Na+]`, the Stability entry in series [1] is listed as “Stable”. Besides, the Drug metabolism result in [2] is “metabolite_detected”. The fraction unbound at 2 µM in series [3] is 0.0913; in series [4], 0.11. Besides, the efflux ratio at 1 h, 2 µM in series [5] was 1.9.
In the case of `C#CC1(NC(=O)C(=O)c2c(C)c(C(=O)Nc3ccc(F)c(C#N)c3)n(C)c2C)COC1`, the results for the Tmax in [6] and in series [20] were 1 h and 2.17 h, respectively. Further, the result in [7] and in series [18] was inactive. Further, the blood plasma ratio at 1 h, 5 µM in [8] stood at 0.83; in series [11] it was 0.83; in series [28] it was 0.73. Further, the values for the fraction unbound at 1 µM in series [9], in series [10] and in [24] were 0.191, 0.211 and 0.284, respectively. Further, the EC50 in series [12] is 0.63 nM; in [17] it was 10.5 nM. In [13], the AUC(0-inf) was 2780 ng·h/mL. Further, the IC50 in [14] is over 11800 nM; in series [15], over 11800 nM; in series [16] it was over 10000 nM. The Activity in [19] is -2.16 log10IU/ml; in series [22], “Non-toxic”. In addition, the Cmax in series [21] stood at 2290 ng/mL; in series [27], 1900 ng/mL. Also, the half-life in series [23] is 7.83 h; in series [26] it was 1.64 h. Also, in series [25], the bioavailability is 115%.
